ChEMBL document CHEMBL5252535, “Design of nucleotide-mimetic and non-nucleotide inhibitors of the translation initiation factor eIF4E: Synthesis, structural and functional characterisation” (Eur J Med Chem, 2016)
pIC50, pKd: −log10 of the molar value. Calls of active or inactive are those of the source. The calls are words filed in the database; no cut-off is given here.

What was measured:
MCF7 = test: Inhibition of protein synthesis in methionine-starved human MCF7 cells incubated for 24 hrs by scintillation counting based 35S-Met incorporation assay; format: functional, cell-based
HeLa [1] = test: Inhibition of protein synthesis in methionine-starved human HeLa cells incubated for 24 hrs by scintillation counting based 35S-Met incorporation assay; format: functional, cell-based
Outline: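 HeLa cells seeded at 6 × 10^4 per well, grown 24 h to 70% confluency, treated 24 h; Met-starved 30 min in Met-free DMEM with fresh compound, then pulsed 30 min with 35S-Met. Cells washed, lysed, protein TCA-precipitated and scintillation counted; puromycin positive control; three independent occasions; IC50 derived.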

Reticulocyte [2] = test: Inhibition of cap dependent translation of renilla luciferase mRNA in pRHCVF RNA primed rabbit reticulocyte lysate at 100 uM incubated for 90 mins by […]; format: functional, subcellular; conditions: Oryctolagus cuniculus
Outline: (§1)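 Rabbit reticulocyte lysate primed with 20 ng capped pRHCVF RNA (20 μL), 30 °C for 90 min, then on ice. Renilla (cap-dependent) and firefly (HCV IRES) luciferase read; final DMSO ≤1%; inhibition relative to 1% DMSO control set at 100%; m7GTP positive control. Three independent experiments, Student's t-test, S.D.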

Reticulocyte [3] = test: Inhibition of HCV-IRES mediated cap-independent translation of firefly luciferase mRNA in rabbit reticulocyte lysate at 100 uM incubated for 90 mins by […]; format: functional, subcellular; conditions: Oryctolagus cuniculus; outline: as §1
HeLa [4] = test: Inhibition of cap dependent translation in human HeLa cells assessed as increase in sub-polysomal material at 50 to 100 uM incubated for 2 hrs by UV absorbance recording based assay; format: functional, cell-based; conditions: dose 50-100 µM
Outline: (§2)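 HeLa cells seeded in 15-cm dishes, grown 24 h to 70% confluency, treated 2 h; cycloheximide (0.1 mg/mL) added, cells harvested on ice and lysed (300 mM NaCl, 15 mM MgCl2, 15 mM Tris pH 7.5, heparin, cycloheximide, 0.1% Triton X-100). Lysates run on 10–60% sucrose gradients, 38,000 rpm 2 h; 1 mL fractions with continuous UV absorbance; polysome vs subpolysome areas compared; puromycin positive control.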

Reticulocyte [5] = test: Inhibition of HCV-IRES mediated cap-independent translation of firefly luciferase mRNA in rabbit reticulocyte lysate at 25 to 100 uM incubated for 90 mins by […]; format: functional, subcellular; conditions: Oryctolagus cuniculus, dose 25-100 µM; outline: as §1
Reticulocyte [6] = test: Inhibition of cap dependent translation of renilla luciferase mRNA in pRHCVF RNA primed rabbit reticulocyte lysate at 25 to 100 uM incubated for 90 mins by […]; format: functional, subcellular; conditions: Oryctolagus cuniculus, dose 25-100 µM; outline: as §1
[7] = target: T1, Eukaryotic translation initiation factor 4E (Homo sapiens, UniProt P06730); test: Inhibition of m7GDP fluorescent probe binding to recombinant eIF4E (unknown origin) assessed as dissociation constant by fluorescence polarization assay
HeLa [8] = test: Downregulation of cyclin D1 protein level in human HeLa cells at 50 to 100 uM incubated for 2 hrs by Western blot analysis; format: functional, cell-based; conditions: dose 50-100 µM
Outline: (§3)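 HeLa cells treated 2 h; lysates probed by western blotting for c-myc and cyclin D1, actin as loading control.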

HeLa [9] = test: Downregulation of cMyc protein level in human HeLa cells at 50 to 100 uM incubated for 2 hrs by Western blot analysis; format: functional, cell-based; conditions: dose 50-100 µM; outline: as §3
HeLa [10] = test: Inhibition of cap dependent translation in human HeLa cells assessed as decrease in amount of RNA incorporated in polysomes at 25 uM incubated for 2 hrs by UV absorbance recording based assay; format: functional, cell-based; outline: as §2
[11] = target: T1, Eukaryotic translation initiation factor 4E; test: Inhibition of P32-[alpha-GTP] cap radiolabelled RNA binding to recombinant eIF4E (unknown origin) assessed as decrease in cross linked RNA-eIF4E complex formation preincubated with UV radiation for 30 mins followed by RNase addition and measured after 30 mins by SDS-PAGE based autoradiographic analysis

T1 sequence (P06730 whole entry): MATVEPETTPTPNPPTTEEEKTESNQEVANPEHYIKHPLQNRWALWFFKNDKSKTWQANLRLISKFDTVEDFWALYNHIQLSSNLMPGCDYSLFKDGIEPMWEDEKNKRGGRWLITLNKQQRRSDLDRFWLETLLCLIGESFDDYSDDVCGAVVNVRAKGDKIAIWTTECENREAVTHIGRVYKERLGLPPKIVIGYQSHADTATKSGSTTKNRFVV

inhibition (Reticulocyte [2])	inhibition (Reticulocyte [3])	inhibition (Reticulocyte [5])	inhibition (Reticulocyte [6])	pKd [7]	pIC50 [11]	SMILES	inhibition (MCF7)	inhibition (HeLa [1])	inhibition (HeLa [4])	Activity (HeLa [8])	Activity (HeLa [9])	inhibition (HeLa [10])
Active	inactive	–	–	–	–	C[n+]1cn([C@@H]2O[C@H](CNS(=O)(=O)c3ccc(C(=O)O)cc3)[C@@H](O)[C@H]2O)c2nc(N)[nH]c(=O)c21	inactive	inactive	–	–	–	–
–	–	inactive	Active	4.24	–	CC(C)CNC(=S)N(Cc1ccccc1)Cc1cc2cc3c(cc2[nH]c1=O)OCO3	–	–	Active	Active	Active	Active

More lines, now with the values behind:

SMILES	inhibition (Reticulocyte [2])	inhibition (Reticulocyte [3])	inhibition (Reticulocyte [5])	inhibition (Reticulocyte [6])	pKd [7]	pIC50 [11]	inhibition (MCF7)	inhibition (HeLa [1])	inhibition (HeLa [4])	Activity (HeLa [8])	Activity (HeLa [9])	inhibition (HeLa [10])
C[n+]1cn([C@@H]2O[C@H](COP(=O)(O)OP(=O)(O)OP(=O)(O)O)[C@@H](O)[C@H]2O)c2nc(N)[nH]c(=O)c21	–	–	–	–	–	–	inactive	inactive	–	–	–	–
Nc1nc2c(c(=O)[nH]1)[n+](Cc1ccccc1)cn2[C@@H]1O[C@H](CNS(=O)(=O)C(F)(F)F)[C@@H](O)[C@H]1O	Active	inactive	–	–	4.25	4.90	inactive	inactive	–	–	–	–
C[n+]1cn([C@@H]2O[C@H](COP(=O)(O)O)[C@@H](O)[C@H]2O)c2nc(N)[nH]c(=O)c21	–	–	–	–	–	–	inactive	inactive	–	–	–	–
